According to ChEMBL document CHEMBL4270537, “Design and biological evaluation of novel triaryl pyrazoline derivatives with dioxane moiety for selective BRAFV600E inhibition” (Eur J Med Chem, 2018):
The source made the active and inactive calls. The rule behind the calls is not given here.

Assays:
A-375 [1] = test: Antiproliferative activity against human A375 cells after 48 hrs by MTT assay; assay type: functional; settings: A-375, 48 h
Procedure, shortened: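 MTT reduction assay. Cell lines grown to log phase in DMEM with 10% FBS (A375 in DMEM with sodium pyruvate added), seeded at 10⁴ cells/well in 96-well plates. Three replicate wells per concentration, each assay run three times, GI50 averaged.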

[2] = molecular target: T1, Serine/threonine-protein kinase B-raf (Homo sapiens, UniProt P15056); test: Inhibition of wild type BRAF in human WM1361 cells assessed as decrease in MEK1/2 phosphorylation up to 5 uM after 30 mins by Western blot analysis; assay type: cell-based
T1 sequence (P15056 whole entry): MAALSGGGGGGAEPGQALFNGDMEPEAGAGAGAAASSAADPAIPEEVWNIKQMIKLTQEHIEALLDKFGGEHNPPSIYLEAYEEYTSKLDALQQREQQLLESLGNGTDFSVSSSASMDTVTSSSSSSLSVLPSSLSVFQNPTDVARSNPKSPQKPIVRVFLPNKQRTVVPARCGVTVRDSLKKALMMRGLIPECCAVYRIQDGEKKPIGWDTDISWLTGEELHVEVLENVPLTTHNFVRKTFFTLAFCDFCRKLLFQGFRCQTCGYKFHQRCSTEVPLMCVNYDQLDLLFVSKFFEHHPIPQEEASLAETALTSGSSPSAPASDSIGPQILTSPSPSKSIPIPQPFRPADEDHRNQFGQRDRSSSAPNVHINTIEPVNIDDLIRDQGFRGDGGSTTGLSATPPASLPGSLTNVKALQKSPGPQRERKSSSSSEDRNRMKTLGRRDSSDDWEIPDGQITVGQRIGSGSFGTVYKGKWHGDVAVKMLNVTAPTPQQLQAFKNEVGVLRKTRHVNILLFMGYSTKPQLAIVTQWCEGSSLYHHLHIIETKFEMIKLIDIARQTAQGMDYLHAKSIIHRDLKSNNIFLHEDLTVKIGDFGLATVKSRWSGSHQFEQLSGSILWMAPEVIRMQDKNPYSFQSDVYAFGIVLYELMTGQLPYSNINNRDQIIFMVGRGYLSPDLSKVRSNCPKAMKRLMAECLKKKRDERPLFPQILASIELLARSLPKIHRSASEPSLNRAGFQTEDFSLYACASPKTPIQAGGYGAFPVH

A-375 [3] = test: Induction of apoptosis in human A375 cells assessed as late apoptotic cells at 2.5 uM after 24 hrs by Annexin V-FITC/PI staining based flow cytometry (reference value: 4.26%); assay type: functional
A-375 [4] = test: Induction of apoptosis in human A375 cells assessed as late apoptotic cells at 2 uM after 48 hrs by Annexin V-FITC/PI staining based flow cytometry (reference value: 3.61%); assay type: functional
Procedure, shortened: (§1)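 Apoptosis time course. A375 cells in 24-well plates (about 10⁵/well) at 2 µM for 0, 24, 48 and 72 h. Harvested by trypsin, washed in PBS, stained 15 min at room temperature in the dark with Annexin V-FITC/PI, analysed by flow cytometry.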

A-375 [5] = test: Induction of apoptosis in human A375 cells assessed as viable cells at 20 uM after 24 hrs by Annexin V-FITC/PI staining based flow cytometry (reference value: 88.7%); assay type: functional; settings: A-375, 24 h, read-out: Activity
A-375 [6] = test: Cell cycle arrest in human A375 cells assessed as accumulation at S phase at 2.5 uM after 24 hrs by propidium iodide staining based flow cytometry (reference value: 21.3%); assay type: functional
A-375 [7] = test: Effect on total MEK1/2 protein level in human A375 cells after 30 mins by Western blot analysis; assay type: ADME, cell-based; settings: a-375, 0.5 h
Procedure, shortened: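 Western blot. Cells rinsed in cold PBS, lysed 30 min on ice in RIPA with protease inhibitors (1:100), cleared at 12,000 g, 4 °C. Protein measured by BCA, resolved by SDS-PAGE, transferred to PVDF, blocked in skim milk. Primary antibodies 1:500 overnight at 4 °C; secondary 1:5000 for 1 h at room temperature.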

A-375 [8] = test: Induction of apoptosis in human A375 cells assessed as viable cells at 2 uM after 48 hrs by Annexin V-FITC/PI staining based flow cytometry (reference value: 89.4%); assay type: functional; settings: A-375, 48 h, read-out: Activity
A-375 [9] = test: Induction of apoptosis in human A375 cells assessed as late apoptotic cells at 2 uM after 24 hrs by Annexin V-FITC/PI staining based flow cytometry (reference value: 3.61%); assay type: functional; procedure, shortened: as §1
[10] = molecular target: RAF proto-oncogene serine/threonine-protein kinase (Homo sapiens, UniProt P04049, Y340D/Y341D); test: Inhibition of recombinant human GST-tagged c-RAF (306 to 648 residues) Y340D/Y341D mutant expressed in baculovirus expression system using recombinant human full length N-terminal His-tagged MEK1 as substrate preincubated for 1 hr followed by substrate addition measured after 25 mins
Chain of RAF proto-oncogene serine/threonine-protein kinase (P04049 whole entry Y340D/Y341D, the tested form may be a part): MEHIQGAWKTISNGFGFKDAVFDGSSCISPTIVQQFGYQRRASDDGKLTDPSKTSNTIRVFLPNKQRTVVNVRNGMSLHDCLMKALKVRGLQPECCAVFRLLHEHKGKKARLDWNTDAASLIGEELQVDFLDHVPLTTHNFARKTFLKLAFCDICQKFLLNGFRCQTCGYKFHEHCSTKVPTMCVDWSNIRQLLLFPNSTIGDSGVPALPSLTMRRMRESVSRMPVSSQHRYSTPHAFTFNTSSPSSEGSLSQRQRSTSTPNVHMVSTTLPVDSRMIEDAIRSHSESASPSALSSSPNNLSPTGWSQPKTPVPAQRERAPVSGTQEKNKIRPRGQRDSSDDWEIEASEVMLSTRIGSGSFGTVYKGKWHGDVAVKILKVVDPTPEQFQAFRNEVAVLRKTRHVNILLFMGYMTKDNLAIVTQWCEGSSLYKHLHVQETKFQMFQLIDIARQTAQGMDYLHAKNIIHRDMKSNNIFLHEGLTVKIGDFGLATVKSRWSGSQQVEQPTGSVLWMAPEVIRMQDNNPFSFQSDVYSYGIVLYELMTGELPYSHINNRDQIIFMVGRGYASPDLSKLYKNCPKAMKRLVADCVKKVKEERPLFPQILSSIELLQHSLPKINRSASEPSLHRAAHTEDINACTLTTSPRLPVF

A-375 [11] = test: Induction of apoptosis in human A375 cells assessed as early apoptotic cells at 2 uM after 72 hrs by Annexin V-FITC/PI staining based flow cytometry (reference value: 5.42%); assay type: functional; procedure, shortened: as §1
A-375 [12] = test: Induction of apoptosis in human A375 cells assessed as early apoptotic cells at 10 uM after 24 hrs by Annexin V-FITC/PI staining based flow cytometry (reference value: 5.45%); assay type: functional
A-375 [13] = test: Cell cycle arrest in human A375 cells assessed as accumulation at G1 phase at 2 uM after 72 hrs by propidium iodide staining based flow cytometry (reference value: 73.6%); assay type: functional
[14] = molecular target: T1, Serine/threonine-protein kinase B-raf; test: Inhibition of wild type BRAF in human WM1361 cells assessed as decrease in ERK1/2 phosphorylation up to 5 uM after 30 mins by Western blot analysis; assay type: cell-based
A-375 [15] = test: Induction of apoptosis in human A375 cells assessed as necrotic cells at 2.5 uM after 24 hrs by Annexin V-FITC/PI staining based flow cytometry (reference value: 1.61%); assay type: functional
A-375 [16] = test: Induction of apoptosis in human A375 cells assessed as necrotic cells at 10 uM after 24 hrs by Annexin V-FITC/PI staining based flow cytometry (reference value: 1.61%); assay type: functional
A-375 [17] = test: Induction of apoptosis in human A375 cells assessed as necrotic cells at 20 uM after 24 hrs by Annexin V-FITC/PI staining based flow cytometry (reference value: 1.61%); assay type: functional
A-375 [18] = test: Cell cycle arrest in human A375 cells assessed as accumulation at G1 phase at 10 uM after 24 hrs by propidium iodide staining based flow cytometry (reference value: 73.6%); assay type: functional
[19] = molecular target: Mitogen-activated protein kinase 8 (Homo sapiens, UniProt P45983); test: Inhibition of N-terminal flag-tagged JNK1 (unknown origin) expressed in baculovirus expression system after 60 mins in presence of [gamma-32P]ATP by topcount scintillation method
Chain of Mitogen-activated protein kinase 8 (P45983 whole entry): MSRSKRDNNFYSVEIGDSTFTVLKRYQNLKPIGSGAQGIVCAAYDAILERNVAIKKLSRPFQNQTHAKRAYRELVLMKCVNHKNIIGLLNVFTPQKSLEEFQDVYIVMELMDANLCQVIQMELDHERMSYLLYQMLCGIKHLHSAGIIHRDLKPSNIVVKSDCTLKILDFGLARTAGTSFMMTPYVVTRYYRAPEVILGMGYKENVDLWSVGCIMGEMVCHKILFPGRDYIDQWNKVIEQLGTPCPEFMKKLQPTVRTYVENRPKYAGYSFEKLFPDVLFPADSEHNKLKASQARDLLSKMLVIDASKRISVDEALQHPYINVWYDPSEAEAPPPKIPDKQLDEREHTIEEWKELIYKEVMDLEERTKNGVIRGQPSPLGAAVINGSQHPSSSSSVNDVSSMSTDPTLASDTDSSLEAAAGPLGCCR
Procedure, shortened: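 Baculovirus-expressed N-terminal FLAG-tagged kinases in 25 mM HEPES pH 7.5, 10 mM Mg acetate, 1 mM DTT, 0.5 µM ATP plus [γ-³²P]ATP, 50 µL. p38α: 100 ng enzyme, MBP substrate. JNK1: 10 ng enzyme, 1 µg c-Jun. Compound and enzyme preincubated 5 min, ATP started the reaction, 60 min at 30 °C. Stopped with 10% TCA, filtered, washed with 3% phosphoric acid, counted by TopCount.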

COc1cccc(C2=NN(C(=S)Nc3ccccc3)C(c3ccc4c(c3)OCCO4)C2)c1 (centres undefined)
GI50 (A-375 [1]): 0.52 µM
inhibition [2]: inactive
Activity (A-375 [3]): 5.43%
Activity (A-375 [4]): 5.37%
viability at 20 µM (A-375 [5]): 36.2%
Activity (A-375 [6]): 19.5%
Activity (A-375 [7]): Non-Toxic
viability at 2 µM (A-375 [8]): 74.5%
Activity (A-375 [9]): 6.76%
IC50 [10]: > 200 µM
Activity (A-375 [11]): 20.2%
Activity (A-375 [12]): 45%
Activity (A-375 [13]): 35.6%
inhibition [14]: inactive
Activity (A-375 [15]): 3.46%
Activity (A-375 [16]): 2.6%
Activity (A-375 [17]): 3.25%
Activity (A-375 [18]): 68.1%
IC50 [19]: > 200 µM
